Results as given in ChEMBL document CHEMBL1143593, “In vitro metabolism of phenoxypropoxybiguanide analogues in human liver microsomes to potent antimalarial dihydrotriazines” (J Med Chem, 2005).
In brackets after ≈: the same amount, converted by molar mass.

Assays:
[1] = test system: Plasmodium falciparum; test: In vitro antimalarial activity for DHFR wild-type, chloroquine and pyrimethamine-sensitive Plasmodium falciparum D6; type: functional, organism-based
Method in brief: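 [3H]-hypoxanthine incorporation assay in folate-free medium. Two-fold dilutions; range 5000 (or 2500) ng/mL to 5 pg/mL for parent biguanides, 5 ng/mL to 5 fg/mL for dihydrotriazine metabolites. DMSO ≤0.002%. 37 °C under 90% N2/5% CO2/5% O2; label added at 48 h, harvest at 72 h, scintillation counting. Triplicate on three occasions; IC50 by sigmoid nonlinear regression versus drug-free controls.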

[2] = test system: Plasmodium falciparum; test: In vitro antimalarial activity for DHFR mutant, chloroquine and pyrimethamine-resistant Plasmodium falciparum W2
[3] = Maximum velocity against human liver microsomes; (n=6); type: ADME, Microsome
Method in brief: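 Pooled human liver microsomes, 1 mg/mL, in NADPH regenerating buffer (1.25 mM βNADP+, 3.3 mM glucose-6-phosphate, 3.3 mM MgCl2). Mix preincubated 5 min at 37 °C, then started with glucose-6-phosphate dehydrogenase (1 unit/mL final). Substrate at 25–500 µM, 90 min at 37 °C. Stopped with ice-cold acetonitrile containing internal standard. Dihydrotriazine metabolite quantified by LC-MS/MS against synthetic standard curves. Vmax from Michaelis–Menten nonlinear fit using only ≤200 µM data, n=6.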

CC1(C)N=C(N)N=C(N)N1OCCCOc1ccc(OCC(F)(F)F)cc1Cl
IC50 [1]: 0.022 ng/mL (≈ 0.0519 nM)
IC50 [2]: 0.081 ng/mL (≈ 0.191 nM)

N=C(NOCCCOc1ccc(OC(F)(F)F)cc1)NC(=N)NC1CC1
IC50 [1]: > 2500 ng/mL
IC50 [2]: > 5000 ng/mL

CC(C)NC(=N)NC(=N)NOCCCOc1ccc(OC(F)(F)F)cc1
Vmax [3]: 13.5 nmol/min/mg
IC50 [1]: > 2500 ng/mL
IC50 [2]: > 5000 ng/mL

CC1(C)N=C(N)N=C(N)N1OCCCOc1ccc(Cl)c(Cl)c1
IC50 [1]: 0.009 ng/mL (≈ 0.025 nM)
IC50 [2]: 0.028 ng/mL (≈ 0.0777 nM)

CC1(C)N=C(N)N=C(N)N1OCCCOc1ccccc1OC(F)(F)F
IC50 [1]: 0.022 ng/mL (≈ 0.0586 nM)
IC50 [2]: 0.053 ng/mL (≈ 0.141 nM)

CC(C)/N=C(N)/N=C(/N)NOCCCOc1ccc(C(F)(F)F)cc1
Vmax [3]: 10.8 nmol/min/mg
IC50 [1]: > 2500 ng/mL
IC50 [2]: > 5000 ng/mL

CC1(C)N=C(N)N=C(N)N1OCCCOc1ccc(OC(F)(F)F)cc1
IC50 [1]: 0.01 ng/mL (≈ 0.0266 nM)
IC50 [2]: 0.052 ng/mL (≈ 0.139 nM)

CC(C)/N=C(N)/N=C(/N)NOCCCOc1ccccc1OC(F)(F)F
Vmax [3]: 13.3 nmol/min/mg
IC50 [1]: > 2500 ng/mL
IC50 [2]: > 5000 ng/mL

CC(C)NC(=N)NC(=N)NOCCCOc1cc(Cl)c(Cl)cc1Cl
Vmax [3]: 11.6 nmol/min/mg
IC50 [1]: 877 ng/mL (≈ 2210 nM)
IC50 [2]: 3790 ng/mL (≈ 9540 nM)

CC1(C)N=C(N)N=C(N)N1OCCCOc1ccc(C(F)(F)F)cc1
IC50 [1]: 0.01 ng/mL (≈ 0.0278 nM)
IC50 [2]: 0.063 ng/mL (≈ 0.175 nM)

[H]/N=C(\N/C(=N/[H])Nc1ccc(Cl)cc1)NC(C)C [PROGUANIL]
Vmax [3]: 19.6 nmol/min/mg
IC50 [1]: > 5000 ng/mL
IC50 [2]: > 5000 ng/mL

CC1(C)N=C(N)N=C(N)N1c1ccc(Cl)cc1 [CYCLOGUANIL]
IC50 [1]: 0.328 ng/mL (≈ 1.3 nM)
IC50 [2]: > 2.5 ng/mL

CC1(C)N=C(N)N=C(N)N1OCCCOc1ccc(OC(F)(F)F)cc1Cl
IC50 [1]: 0.01 ng/mL (≈ 0.0244 nM)
IC50 [2]: 0.031 ng/mL (≈ 0.0756 nM)

CC(C)/N=C(N)/N=C(/N)NOCCCOc1ccc(OCC(F)(F)F)cc1
Vmax [3]: 18.7 nmol/min/mg
IC50 [1]: > 2500 ng/mL
IC50 [2]: > 5000 ng/mL

CC(C)NC(=N)NC(=N)NOCCCOc1ccc(Cl)c(Cl)c1
Vmax [3]: 27.7 nmol/min/mg
IC50 [1]: 845 ng/mL (≈ 2330 nM)
IC50 [2]: 2550 ng/mL (≈ 7040 nM)

CCc1nc(N)nc(N)c1-c1ccc(Cl)cc1 [PYRIMETHAMINE]
IC50 [1]: 1.2 ng/mL (≈ 4.82 nM)
IC50 [2]: 130 ng/mL (≈ 523 nM)

CC1(C)N=C(N)N=C(N)N1OCCCOc1cc(Cl)c(Cl)cc1Cl
IC50 [1]: 0.02 ng/mL (≈ 0.0507 nM)
IC50 [2]: 0.016 ng/mL (≈ 0.0405 nM)

CC(C)/N=C(N)/N=C(/N)NOCCCOc1ccc(C(F)(F)F)cc1Cl
Vmax [3]: 15.4 nmol/min/mg
IC50 [1]: 2230 ng/mL (≈ 5640 nM)
IC50 [2]: > 5000 ng/mL
